Source: ChEMBL document CHEMBL4602713, “Quantitative Proteomics Reveals Cellular Off-Targets of a DDR1 Inhibitor” (ACS Med Chem Lett, 2020)
Calls of active or inactive are those of the source. The rule behind the calls is not given here.

What was measured:
[1] = target: T1, Epithelial discoidin domain-containing receptor 1 (Homo sapiens, UniProt Q08345); experiment: Inhibition of human GST-tagged DDR1 (440 to 876 residues) expressed in baculovirus expression system using fluorescein-Poly GAT as substrate incubated for 1 to 2 hrs in presence of ATP by TR-FRET assay
T1 sequence (Q08345 whole entry, the tested form may be a part): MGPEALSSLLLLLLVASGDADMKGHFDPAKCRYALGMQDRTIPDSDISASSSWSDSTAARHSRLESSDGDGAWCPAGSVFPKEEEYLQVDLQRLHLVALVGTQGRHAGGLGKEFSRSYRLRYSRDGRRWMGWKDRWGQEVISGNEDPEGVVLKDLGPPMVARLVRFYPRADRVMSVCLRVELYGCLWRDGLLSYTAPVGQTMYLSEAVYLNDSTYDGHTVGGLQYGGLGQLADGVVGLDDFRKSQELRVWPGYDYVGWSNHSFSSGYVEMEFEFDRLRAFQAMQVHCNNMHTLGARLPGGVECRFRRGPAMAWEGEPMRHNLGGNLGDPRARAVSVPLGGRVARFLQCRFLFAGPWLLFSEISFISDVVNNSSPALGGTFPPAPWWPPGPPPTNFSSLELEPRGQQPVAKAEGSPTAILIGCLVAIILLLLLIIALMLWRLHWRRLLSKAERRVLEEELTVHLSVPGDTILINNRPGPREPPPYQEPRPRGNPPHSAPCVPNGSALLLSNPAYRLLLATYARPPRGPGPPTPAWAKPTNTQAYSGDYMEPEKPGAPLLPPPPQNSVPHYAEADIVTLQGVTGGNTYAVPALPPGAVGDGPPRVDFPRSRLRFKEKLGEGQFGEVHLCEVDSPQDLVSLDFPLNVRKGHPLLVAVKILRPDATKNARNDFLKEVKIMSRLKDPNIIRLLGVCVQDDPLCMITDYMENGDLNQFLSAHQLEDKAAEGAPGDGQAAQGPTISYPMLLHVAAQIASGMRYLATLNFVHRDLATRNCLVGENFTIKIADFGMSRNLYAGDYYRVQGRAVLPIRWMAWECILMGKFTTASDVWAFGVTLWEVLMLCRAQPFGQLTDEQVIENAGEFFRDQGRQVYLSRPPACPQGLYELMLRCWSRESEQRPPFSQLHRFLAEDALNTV

[2] = target: T1, Epithelial discoidin domain-containing receptor 1; experiment: Binding affinity to DDR1 in TAMRA-N3 conjugated human […] cells assessed as labeling band formation at 1 to 2 uM incubated for 1 to 3 hrs followed irradiation with UV-light at 365 nm for 20 mins by gel fluorescence scanning analysis
In short: (§1)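 Live H1299 cells or H1299 lysate were incubated with the photoaffinity probe for 1–3 h, then irradiated at 365 nm for 20 min. Labelled proteins were clicked to TAMRA-N3, separated by SDS-PAGE and detected by in-gel fluorescence scanning.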

[3] = target: T1, Epithelial discoidin domain-containing receptor 1; experiment: (§2) Binding affinity to DDR1 in TAMRA-N3 conjugated human […] cells assessed as fluorescence band formation with molecular weight of 110 kDa at 1 to 2 uM incubated for 2 hrs followed by compound washout to remove excess compound and further irradiated with UV-light at 365 nm for 20 mins by pull down assay
[4] = target: T1, Epithelial discoidin domain-containing receptor 1; experiment: Binding affinity to DDR1 in TAMRA-N3 conjugated human […] cell lysate assessed as labeling band formation at 1 to 2 uM incubated for 1 to 3 hrs followed irradiation with UV-light at 365 nm for 20 mins by gel fluorescence scanning analysis; in short: as §1
[5] = Drug localization in cytoplasm of human H1299 cells conjugated with TAMRA-N3 incubated for 2 to 6 hrs followed by compound washout twice with PBS buffer to remove excess compound and further irradiated with UV-light for 20 mins by Hoechst staining based confocal microscopy; assay type: ADME, subcellular; settings: nci-h1299
In short: (§3)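 H1299 cells were incubated with the probe, with or without excess parent inhibitor, then UV cross-linked. Cells were fixed, permeabilised, clicked to TAMRA-N3 and imaged by confocal microscopy with nuclear staining and DIC. Negative control samples were included.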

[6] = Drug localization in cellular membrane of human H1299 cells conjugated with TAMRA-N3 incubated for 2 to 6 hrs followed by compound washout twice with PBS buffer to remove excess compound and further irradiated with UV-light for 20 mins by Hoechst staining based confocal microscopy; assay type: ADME, cell membranes; settings: nci-h1299; in short: as §3
[7] = target: T2, Cathepsin D (Homo sapiens, UniProt P07339); experiment: (§4) Binding affinity to cathepsin D in SILAC labeled human H1299 cells incubated for 3 hrs followed by compound washout twice with PBS buffer to remove excess compound and further irradiated with UV-light at 365 nm for 20 mins by LC-MS/MS analysis; assay type: cell-based; design: dose or concentration left out as unconfirmed; settings: nci-h1299, 3 h
T2 sequence (P07339 65-162 limits assumed): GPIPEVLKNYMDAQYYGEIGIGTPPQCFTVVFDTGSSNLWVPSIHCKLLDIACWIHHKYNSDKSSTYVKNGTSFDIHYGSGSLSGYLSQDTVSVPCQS
T2 sequence (P07339 169-412 limits assumed): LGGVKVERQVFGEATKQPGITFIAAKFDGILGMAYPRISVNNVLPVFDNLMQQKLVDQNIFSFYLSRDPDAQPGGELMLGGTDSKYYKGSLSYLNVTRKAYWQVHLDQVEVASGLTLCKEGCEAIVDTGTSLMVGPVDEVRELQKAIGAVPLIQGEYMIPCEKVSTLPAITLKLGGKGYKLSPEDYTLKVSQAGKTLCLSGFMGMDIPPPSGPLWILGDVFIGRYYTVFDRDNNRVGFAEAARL
In short: (§5)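 SILAC-labelled H1299 cells were treated with the photoaffinity probe for 2–4 h and then UV-irradiated. Labelled proteomes were clicked to biotin-N3, enriched, digested and analysed by LC-MS/MS. Controls (excess parent inhibitor or DMSO) were run in parallel. Biological triplicates were performed, and hits were filtered by SILAC ratios.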

[8] = target: Protein GPR107 (Homo sapiens, UniProt Q5VW38); experiment: Binding affinity to GPR107 in SILAC labeled human H1299 cells incubated for 3 hrs followed by compound washout twice with PBS buffer to remove excess compound and further irradiated with UV-light at 365 nm for 20 mins by LC-MS/MS analysis; assay type: ADME, cell-based; design: dose or concentration left out as unconfirmed; settings: nci-h1299, 3 h; in short: as §5
Sequence of Protein GPR107 (Q5VW38 whole entry): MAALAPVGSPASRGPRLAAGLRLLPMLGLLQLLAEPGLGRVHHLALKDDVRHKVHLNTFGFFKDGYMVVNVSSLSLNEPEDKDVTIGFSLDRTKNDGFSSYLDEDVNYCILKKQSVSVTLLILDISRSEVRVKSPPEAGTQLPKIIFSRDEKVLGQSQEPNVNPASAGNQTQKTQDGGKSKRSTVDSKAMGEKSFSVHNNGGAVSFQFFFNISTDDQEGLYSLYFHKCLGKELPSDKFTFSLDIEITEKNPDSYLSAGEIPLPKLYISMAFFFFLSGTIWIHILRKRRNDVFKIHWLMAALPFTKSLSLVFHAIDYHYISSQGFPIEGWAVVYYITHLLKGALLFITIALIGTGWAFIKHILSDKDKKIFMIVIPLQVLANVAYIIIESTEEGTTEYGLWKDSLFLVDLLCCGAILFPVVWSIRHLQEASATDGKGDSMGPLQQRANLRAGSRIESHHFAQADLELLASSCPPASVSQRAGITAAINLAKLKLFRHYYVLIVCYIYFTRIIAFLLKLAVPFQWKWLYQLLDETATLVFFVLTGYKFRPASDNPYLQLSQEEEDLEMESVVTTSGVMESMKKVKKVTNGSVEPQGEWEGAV

[9] = target: T3, Catechol O-methyltransferase (Homo sapiens, UniProt P21964); experiment: Binding affinity to COMT in SILAC labeled human H1299 cells incubated for 3 hrs followed by compound washout twice with PBS buffer to remove excess compound and further irradiated with UV-light at 365 nm for 20 mins by LC-MS/MS analysis; assay type: ADME, cell-based; design: dose or concentration left out as unconfirmed; settings: nci-h1299, 3 h; in short: as §5
T3 sequence (P21964 whole entry): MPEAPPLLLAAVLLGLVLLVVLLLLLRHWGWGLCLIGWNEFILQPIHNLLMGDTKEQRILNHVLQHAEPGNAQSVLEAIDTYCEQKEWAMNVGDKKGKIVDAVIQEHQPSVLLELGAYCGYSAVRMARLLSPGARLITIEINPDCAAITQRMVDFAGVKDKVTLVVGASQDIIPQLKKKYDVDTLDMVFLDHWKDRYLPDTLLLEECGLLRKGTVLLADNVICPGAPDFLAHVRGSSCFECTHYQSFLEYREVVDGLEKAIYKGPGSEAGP

[10] = target: T2, Cathepsin D; experiment: as §2, with “cathepsin D” for “DDR1”, “30” for “110”; assay type: ADME
In short: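 Live H1299 cells were labelled with the photoaffinity probe and UV cross-linked. Labelled proteins were pulled down and detected by Western blot; CTSD was probed with an anti-CTSD antibody. The heavy chain of mature CTSD runs at ~33 kDa.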

[11] = target: T2, Cathepsin D; experiment: as §4, with “cells assessed as labeling of heavy chain” for “cells”, “hrs in presence of excess parent compound” for “hrs”; assay type: ADME, cell-based; design: dose or concentration left out as unconfirmed; settings: nci-h1299, 3 h; in short: as §5
[12] = target: T2, Cathepsin D; experiment: Binding affinity to cathepsin D in human […] cells assessed as protein labeling at 0.5 to 1 uM pretreated with lysosomal neutralizing agent ammonium chloride for 30 mins followed by compound treatment by pull down based Western blot analysis; assay type: ADME, cell-based
In short: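 Live H1299 cells were first treated with 10 mM ammonium chloride for 30 min to neutralise lysosomes. Probe labelling followed, with pull-down and Western blot for CTSD.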

[13] = Drug distribution in human H1299 cells cytosol incubated for 4 hrs followed cellular conjugation with tetrazine-TAMRA immunofluorescence microscopy; assay type: ADME, subcellular, NCI-H1299
In short: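 Live H1299 cells were incubated with the TCO-bearing probe for 4 h, fixed, permeabilised and conjugated with tetrazine-TAMRA. After washing with fresh medium, cells were imaged by microscopy alongside anti-DDR1 immunofluorescence staining.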

[14] = target: T2, Cathepsin D; experiment: Binding affinity to cathepsin D in human H1299 cells assessed as increase in thermal stability of heavy chain at 10 uM incubated for 2 hrs followed by compound washout twice with PBS buffer to remove excess compound and further heated at 95 degree C for 10 mins by CETSA; assay type: ADME, cell-based; settings: nci-h1299, 2 h
In short: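 For the cellular thermal shift assay, live H1299 cells were treated with compound or DMSO. The thermal stability of the mature CTSD heavy chain was then compared between the two.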

[15] = target: T2, Cathepsin D; experiment: Inhibition of cathepsin D (unknown origin) at 50 to 200 uM
[16] = system: MCF7; experiment: Antiproliferative activity against human MCF7 cells overexpressing cathepsin D assessed as growth inhibition
[17] = system: MDA-MB-231; experiment: Antiproliferative activity against human MDA-MB-231 cells overexpressing cathepsin D assessed as growth inhibition
[18] = system: SK-BR-3; experiment: Antiproliferative activity against human SKBR3 cells overexpressing cathepsin D assessed as growth inhibition

| IC50 [1] [nM] | Activity [2] | Activity [3] | Activity [4] | Drug uptake [5] | Drug uptake [6] | Activity [7] | Activity [8] | Activity [9] | Activity [10] | Activity [11] | Activity [12] | Drug uptake [13] | Activity [14] | inhibition (INH) [15] | IC50 [16] [nM] | IC50 [17] [nM] | IC50 [18] [nM] | Structure (SMILES) |
| --- | --- | --- | --- | --- | --- | --- | --- | --- | --- | --- | --- | --- | --- | --- | --- | --- | --- | --- |
| 259 | Active | Active | Active | Active | Active | Active | Active | Active | Active | Active | Not Active | – | – | – | – | – | – | C#CCCC1(CC(=O)N2CCN(Cc3cc(NC(=O)c4ccc5c(c4)CN(c4cncnc4)CC5C)cc(C(F)(F)F)c3)CC2)N=N1 (stereo unspecified) |
| 397 | – | – | – | – | – | – | – | – | – | – | – | Active | – | – | – | – | – | CC1CN(c2cncnc2)Cc2cc(C(=O)Nc3cc(CN4CCN(CCC(=O)NCCCNC(=O)OC5CC/C=C/CCC5)CC4)cc(C(F)(F)F)c3)ccc21 (stereo unspecified) |
| 577 | Active | Active | Active | Active | Active | – | – | – | Active | – | – | – | – | – | – | – | – | C#CCCC1(CCN2CCN(Cc3cc(NC(=O)c4ccc5c(c4)CN(c4cncnc4)CC5C)cc(C(F)(F)F)c3)CC2)N=N1 (stereo unspecified) |
| – | – | – | – | – | – | – | – | – | – | – | – | – | Active | Active | 3380 | 6990 | 6620 | CC1CN(c2cncnc2)Cc2cc(C(=O)Nc3cc(CN4CCN(C)CC4)cc(C(F)(F)F)c3)ccc21 (stereo unspecified) |
